Assay outcomes from PubChem.
Apaf1 inhib: inhibitors of human Apaf-1 apoptosome. 330,000 compounds, 0.71% hits. inhibition, % at 20 µM. reconstituted apoptosome caspase-3 activity, DEVD-Rh110 fluorescence; active = inhibition of at least 40% at 20 µM;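 also: plate controls were DMSO wells for no effect and DEVD-CHO caspase inhibitor wells for full effect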
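System: reconstituted apoptosome with Apaf-1, cytochrome c, caspase-9, procaspase-3, dATP; Signal: Rh110 fluorescence intensity; Schedule: 30 min compound preincubation, 50 min activation, room temperature; Reagent: cytochrome c trigger plus (Z-DEVD)2-Rh110 caspase-3 substrate.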
UBC13 inh: blocks human UBC13 polyubiquitin chain formation; inhibition, % at 20 µM; 330,000 compounds, 0.47% hits; P61088; TR-FRET; in the data active = inhibition above about 45%, passing the limit was not always enough
Target sequence (P61088 whole entry, looked up): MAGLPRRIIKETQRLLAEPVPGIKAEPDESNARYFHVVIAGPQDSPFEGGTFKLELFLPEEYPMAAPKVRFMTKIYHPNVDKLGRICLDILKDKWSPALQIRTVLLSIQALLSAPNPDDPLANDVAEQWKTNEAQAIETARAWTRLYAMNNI
UCH37 DUB inh: blocks the human deubiquitinase UCH37 | purified proteasome/UCH37, Ub-AMC cleavage fluorescence | inhibition, % (concentration not given with the values) | Q9Y5K5 | 330,000 compounds, 0.33% hits;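 active = mean inhibition over replicate wells above about 20%, limit read from the data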;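 also: 0% = compound-free wells with enzyme and 100% = wells lacking proteasome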
Target sequence (Q9Y5K5 whole entry, looked up): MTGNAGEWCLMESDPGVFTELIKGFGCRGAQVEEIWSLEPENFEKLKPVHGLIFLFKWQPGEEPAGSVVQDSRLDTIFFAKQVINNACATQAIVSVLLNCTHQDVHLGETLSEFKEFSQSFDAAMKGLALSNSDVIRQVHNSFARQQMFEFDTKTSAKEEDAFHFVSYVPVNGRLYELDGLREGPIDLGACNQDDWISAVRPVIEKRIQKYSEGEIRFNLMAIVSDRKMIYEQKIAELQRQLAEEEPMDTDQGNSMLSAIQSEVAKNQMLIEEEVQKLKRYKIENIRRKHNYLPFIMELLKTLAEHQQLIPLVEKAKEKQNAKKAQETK
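System: Proteasome-associated human UCH37 deubiquitinase; Input: 0.15 nM proteasome in added enzyme buffer; Also added: Ub-AMC substrate from 1 µM stock; Incubation: 30 min compound-proteasome preincubation then 25 min substrate reaction, room temperature; Detection: fluorescence, ex 355 nm, em 460 nm; Read-out: % inhibition of Ub-AMC cleavage fluorescence; Benchmarks: no-proteasome and no-compound wells.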
PREPL inh: inhibitors of human prolyl oligopeptidase-like enzyme PREPL; recombinant PREPL, fluorescence polarization activity-based probe; inhibition, % at 5.96 µM; 320,000 compounds, 0.68% hits; AID 2751; in the data active = inhibition above about 43%;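 also: 0% = enzyme with DMSO and 100% = wells lacking enzyme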
Casp3 UBC13 ctr: inhibits human caspase-3 in UBC13 counter-screen; shares compounds with UBC13 inh; inhibition, % at 20 µM; 1,400 compounds, 4% hits; Recombinant caspase-3, Caspase-Glo 3/7 luminescence, 60 min;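 active = mean inhibition across replicates above about 26%, limit read from the data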;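 also: plate controls were DMSO with caspase-3 for no effect and DMSO wells lacking enzyme for full effect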
Target sequence (P42574 whole entry, looked up): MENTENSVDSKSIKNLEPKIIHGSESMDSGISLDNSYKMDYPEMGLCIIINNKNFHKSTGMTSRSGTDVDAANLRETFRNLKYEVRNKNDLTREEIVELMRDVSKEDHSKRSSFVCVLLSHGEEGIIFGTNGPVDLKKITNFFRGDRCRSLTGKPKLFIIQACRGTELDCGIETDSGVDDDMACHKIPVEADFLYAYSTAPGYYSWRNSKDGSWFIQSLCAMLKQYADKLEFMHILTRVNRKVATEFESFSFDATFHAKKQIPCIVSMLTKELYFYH
UBC13 confirm: confirmation of human UBC13 polyubiquitin inhibitors; AID 488859; inhibition, % at 10 µM; 1,400 compounds, 68% hits; UBC13 polyubiquitination, TR-FRET, biochemical; shares compounds with UBC13 inh; in the data active = inhibition above about 45%
Apaf-1 inh conf2: Apaf-1 inhibition, single-dose confirmed; shares compounds with Apaf1 inhib; reconstituted apoptosome, caspase-3 DEVD-Rh110 fluorescence; inhibition, % at 20 µM; 1,800 compounds, 25% hits; AID 504614;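 active = mean inhibition of at least 40% at 20 µM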;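 also: plate controls were DMSO wells for no effect and DEVD-CHO caspase inhibitor control wells for full effect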
Rh110 quench: counter-screen for Apaf-1 inhibitors: fluorescence interference; shares compounds with Apaf1 inhib; Rh110 fluorescence interference, quenched caspase reaction; activation (fluorescence interference), % at 20 µM; 1,800 tested, under 10 active;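 active = signal rise of 40% or more at 20 µM, treated as a fluorescence artifact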
Apaf1 inh interf: counter-screen for Apaf-1 inhibitors: fluorescence interference, dose response; shares compounds with Apaf1 inhib; fluorescence interference counterscreen, Apaf-1 assay format; IC50, µM; 460 tested, under 10 active; AID 588538; call rule not given here
UCH37 reconfirm: reconfirmed inhibitor of human deubiquitinase UCH37 | AID 624100 | shares compounds with UCH37 DUB inh | inhibition, % at 20 µM | 480 compounds, 27% hits | Proteasome-bound UCH37, Ub-AMC cleavage fluorescence;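 active = average inhibition over replicates above about 50%, so the earlier screening hit is confirmed, limit read from the data; inactive = the rest, counted as false positives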;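 also: based on cleavage rate fitted by regression over a 30 min kinetic read; 0% = proteasome plus Ub-AMC and 100% = Ub-AMC without proteasome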
* marks the source's active call; other numbers are inactive results; / = no result given. Hits are enriched below; roughly 1.5% of the tested compounds scored in any of these assays.

SMILES	Apaf1 inhib	UBC13 inh	UCH37 DUB inh	PREPL inh	Apaf-1 inh conf2	Rh110 quench	others
Oc1ccc(/C=N\Nc2cc(N3CCOCC3)nc(N3CCOCC3)n2)c(O)c1	85.1*	-22.1	/	7.1	60.4*	7.0	Apaf1 inh interf=>100
Cc1ccccc1OCc1n(CC(=O)OC2CC(C)CCC2C(C)C)c2ccccc2[n+]1C (stereo not drawn)	47.3*	55.4*	5.5	14.5	47.7*	19.6	Casp3 UBC13 ctr=0.7;UBC13 confirm=97.6*;Apaf1 inh interf=>100
C#CCOCCOCCOCCNc1nc(N2CCN(C(=O)[C@H](CCCCN)n3cc(CN)nn3)CC2)nc(N2CCN(C(=O)[C@H](CCCCN)n3cc([C@@H](N)[C@H](C)CC)nn3)CC2)n1	40.2*	109.1*	36.0*	14.9	5.7	-1.1	Casp3 UBC13 ctr=-2.2;UBC13 confirm=108.5*;UCH37 reconfirm=3.8
CCCCCCCCCCOC(=O)Cn1c(COc2ccccc2)[n+](C)c2ccccc21	73.1*	58.8*	/	-63.6	72.2*	25.3	Casp3 UBC13 ctr=-4.6;UBC13 confirm=69.8*;Apaf1 inh interf=>100
CCCCCCCCCCOC(=O)Cn1c(COc2ccccc2C)[n+](C)c2ccccc21	80.8*	45.2*	/	-118.1	83.0*	24.7	Casp3 UBC13 ctr=0.7;UBC13 confirm=44.2;Apaf1 inh interf=>100
CN(Cc1cccc(C(F)(F)F)c1)C(=O)C1CCC(=O)N(CC2CCCCC2)C1 (stereo not drawn)	13.2	8.2	1.8	13.4	/	/
Cc1cc(O)c(C(C)C)cc1N=Nc1ccccc1C(=O)O	0.0	-250.2	19.0	-18.8	/	/
COc1ccc(C(=O)NN=C(C)c2ccc(N3CCCCC3)cc2)cc1	/	/	-124.7	/	/	/
CCCCCCCCCCCCOC(=O)C[N+](C)(C)C	46.2*	25.9	0.5	3.9	9.9	1.3
COc1cccc2cc(C(=O)NCc3ccc(Cl)cc3)c(=N)oc12	41.6*	-9.9	2.7	4.5	24.1	10.7
Br/C(C=NNc1ccc2nncn2n1)=C\c1ccccc1	/	/	4.8	/	/	/
S=c1[nH]nc(COc2ccccc2)n1N=Cc1ccc(Br)cc1	/	/	0.0	/	/	/
C#CCOCCOCCOCCNc1nc(N2CCN(C(=O)[C@H](CCC(=O)O)n3cc(C(N)Cc4ccc(O)cc4)nn3)CC2)nc(N2CCN(C(=O)[C@H](Cc3ccc(O)cc3)n3cc(C(N)[C@H](C)CC)nn3)CC2)n1 (stereo partly drawn)	6.0	-3.0	/	/	/	/
COc1cccc(CN(C)C(=O)c2cc(S(=O)(=O)N3CCCCCC3)ccc2OC)c1	50.6*	40.5	0.5	11.3	37.6	3.8
CC(CC(=O)Nc1cccc(C(F)(F)F)c1)=NNC(=O)C1CCCCC1	/	/	4.3	/	/	/
Cc1sc2ncn(N=Cc3ccco3)c(=O)c2c1C	/	/	2.5	/	/	/
Cc1nc2ccccn2c(=O)c1CCN1CCC(C(=O)c2ccc(F)cc2)CC1	1.2	-5.4	-2.6	26.6	/	/
Nc1nnn(CC(=O)NN=Cc2cccc3ccccc23)n1	/	/	4.1	/	/	/
CCN(CC)CCCNC(=O)c1cc2c(-c3cccc(OC)c3)nn(C)c2s1	7.7	32.7	/	-5.1	/	/
CCOC(=O)NC(=O)/C(C#N)=C\Nc1ccc(Cl)cc1Cl	-3.6	-16.1	2.1	-5.0	/	/
CCCCCCCCCCOC(=O)Cn1c(COc2ccc(OC)cc2)[n+](C)c2ccccc21	72.4*	62.8*	/	-13.5	68.2*	17.4	Casp3 UBC13 ctr=5.2;UBC13 confirm=80.9*;Apaf1 inh interf=>100
Cc1nc2sccn2c(=O)c1CCN1CCC(=C(c2ccc(F)cc2)c2ccc(F)cc2)CC1	42.3*	45.3*	1.3	1.8	18.8	8.5	Casp3 UBC13 ctr=-1.4;UBC13 confirm=22.2
COc1cccc(CN(C)C(=O)c2cc(S(=O)(=O)NCc3ccccc3)ccc2C)c1OC	28.6	10.3	4.7	4.8	/	/
CCOc1cc(C=NNC(=O)c2ccccn2)ccc1OC(=O)c1ccc(F)cc1	/	/	0.2	/	/	/
O=C(c1ccco1)[C@@H]1[C@@H]2C(=O)N(c3ccc(Br)cc3)C(=O)[C@@H]2C2c3ccccc3C=CN21 (stereo partly drawn)	/	/	5.1	/	/	/
SMILES	Apaf1 inhib	UBC13 inh	UCH37 DUB inh	PREPL inh	Apaf-1 inh conf2	Rh110 quench	others
CCCCOc1ccc(Cl)cc1Nc1nc(NCCO)nc(N2CCCC2)n1	30.5	59.5*	2.1	6.5	/	/	Casp3 UBC13 ctr=-3.5;UBC13 confirm=19.3
COc1ccc(/C=C2/Sc3ccc(C(=O)NCCCN4CCOCC4)cc3NC2=O)cc1OC	8.6	7.9	/	39.6	/	/
C#CCOCCOCCOCCNc1nc(N2CCN(C(=O)[C@H]([C@@H](C)CC)n3cc([C@@H](N)CO)nn3)CC2)nc(N2CCN(C(=O)[C@H](Cc3ccc(O)cc3)n3cc([C@@H](N)CC(C)C)nn3)CC2)n1	10.5	9.1	0.8	24.7	/	/
COc1ccc(S(=O)(=O)N2CCN(c3ccc4nnc(-c5ccc(F)cc5)n4n3)CC2)cc1	50.7*	45.5*	0.3	-15.4	46.8*	0.5	Casp3 UBC13 ctr=2.6;UBC13 confirm=30.1;Apaf1 inh interf=>100
Cc1cc2ccccc2n1CCNC(=O)Cc1ccccc1	29.5	13.0	2.8	29.5	/	/
COc1cccc(/C=C2/Sc3ccc(C(=O)NCCN4CCCCCC4)cc3NC2=O)c1	40.0	66.2*	0.5	-19.0	31.6	4.0	Casp3 UBC13 ctr=0.7;UBC13 confirm=92.3*
C/C(C=NNC(=O)Cc1cccn1C)=C\c1ccco1	/	/	8.8	/	/	/
COc1cc(CNCCc2c[nH]c3ccccc23)ccc1OCc1ccccc1F	16.7	47.1*	0.9	-92.6	/	/	Casp3 UBC13 ctr=-0.7;UBC13 confirm=44.2
O=S(=O)(c1ccc(NC(=S)NN=Cc2ccc(O)c(O)c2)cc1)N1CCOCC1	/	/	5.9	/	/	/
Oc1ccccc1C=NNC(=S)NCCc1ccccc1	/	/	-2.1	/	/	/
O=C1C(=C(c2ccccc2)c2ccccc2)Nc2ccccc21	18.7	-118.6	1.7	3.4	/	/
Cc1ccc(C(=O)N/N=C/C=C/c2ccccc2)o1	-1.5	-4.7	/	10.9	/	/
CCCCCCCCCCOC(=O)Cn1c(COc2cccc(C)c2)[n+](C)c2ccccc21	79.4*	51.5*	/	-47.9	77.3*	33.5	Casp3 UBC13 ctr=3.9;UBC13 confirm=67.8*;Apaf1 inh interf=>100
COc1ccc(C=NN2CCN(C)CC2)cc1O	/	/	1.7	/	/	/
CNC[C@@H](CC1CCCCC1)NC[C@H](CC(C)C)NCCc1cccc(C(F)(F)F)c1	28.6	92.1*	0.0	9.6	/	/	Casp3 UBC13 ctr=-1.2;UBC13 confirm=80.2*
NC1=NC[C@H](Cc2ccccc2)N1CC1CCCCC1	13.7	3.6	-2.4	6.1	/	/
c1ccc2c(-c3ccc(OCCN4CCCCC4)cc3)c(-c3ccsc3)sc2c1	59.1*	58.5*	/	-3.7	9.5	9.9	Casp3 UBC13 ctr=-3.1;UBC13 confirm=55.8*
C=CCCCCCCCCC(=O)N1CCN(c2cc3c(cc2F)c(=O)c(C(=O)O)cn3CC)CC1	13.5	47.0*	-91.7	14.2	/	/	Casp3 UBC13 ctr=-1.6;UBC13 confirm=15.6
CCCCCCCCCCOC(=O)Cn1c(COc2ccc(Cl)cc2)[n+](C)c2ccccc21	84.5*	99.8*	/	-31.2	90.4*	23.8	Casp3 UBC13 ctr=-1.0;UBC13 confirm=89.3*;Apaf1 inh interf=>100
COc1cc(C=NNC(=O)c2cnn3c(C)cc(-c4ccccc4)nc23)ccc1O	/	/	5.5	/	/	/
